Legend:
[1] = Liver microsome stability, human; assay type: in vitro ADME; conditions: human liver microsomes; well-stirred model
[2] = Liver microsome stability, mouse; assay type: in vitro ADME; conditions: mouse liver microsomes; well-stirred model
[3] = Hepatocyte stability, rat; assay type: in vitro ADME; conditions: rat hepatocytes; well-stirred model
[4] = Liver microsome stability, dog; assay type: in vitro ADME; conditions: dog liver microsomes; well-stirred model
[5] = Hepatocyte stability, dog; assay type: in vitro ADME; conditions: dog hepatocytes; well-stirred model
Outline: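 Dog hepatocytes. Intrinsic clearance (CLint) was scaled to blood clearance with the well-stirred liver model: CLb = QH×CLint/(QH + CLint). Dog liver blood flow (QH) was 2.1 L h⁻¹ kg⁻¹.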

[6] = Caco-2 permeability assay; assay type: in vitro ADME; conditions: human
[7] = Liver microsome stability, monkey; assay type: in vitro ADME; conditions: monkey liver microsomes; well-stirred model
[8] = Hepatocyte stability, human; assay type: in vitro ADME; conditions: human hepatocytes; well-stirred model
Outline: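 Human hepatocytes. Intrinsic clearance (CLint) was converted to blood clearance with the well-stirred hepatic model: CLb = QH×CLint/(QH + CLint). Human liver blood flow (QH) was 1.32 L h⁻¹ kg⁻¹.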

[9] = In vivo pharmacokinetics, rat; conditions: male Wistar rat, 0.6 mg kg^−1 p.o.; Cmax,p.o./dose p.o.
[10] = In vivo pharmacokinetics, dog; conditions: female Beagle dog, 0.2 mg kg^−1 p.o.; Cmax,p.o./dose p.o.
[11] = Liver microsome stability, rat; assay type: in vitro ADME; conditions: rat liver microsomes; well-stirred model
[12] = Hepatocyte stability, monkey; assay type: in vitro ADME; conditions: monkey hepatocytes; well-stirred model

Row | SMILES | LM stability CL b,LM [1] | LM stability CL b,LM [2] | Hep stability CL b,Hep [3] | LM stability CL b,LM [4] | Hep stability CL b,Hep [5] | further results
1 | Cc1c(NC(=O)c2cc(C(N)=O)nc3ccccc23)c(C(F)(F)F)nn1Cc1ccc(C#N)cc1 [Compound 13] | 3.5 mL/min/kg | 23.3 mL/min/kg | 30 mL/min/kg | 1 mL/min/kg | 1.83 mL/min/kg | Papp A→B at 2 h, 2 µM [6]: 7.4 ×10⁻⁶ cm/s
2 | Cc1c(NC(=O)c2cc(C(N)=O)nc3cc(F)ccc23)c(C(F)(F)F)nn1Cc1ccc(C#N)cc1 [Compound 19, N ^4 ‐[1‐(4‐Cyanobenzyl)‐5‐methyl‐3‐(trifluoromethyl)‐1H‐pyrazol‐4‐yl]‐7‐fluoroquinoline‐2,4‐dicarboxamide] | 5.33 mL/min/kg |  |  | stable | 3.33 mL/min/kg | LM stability CL b,LM [7]: 12.7 mL/min/kg; Hep stability CL b,Hep [8]: 6.17 mL/min/kg; C max,norm,p.o. [9]: 0.33 kg L ^−1; C max,norm,p.o. [10]: 0.93 kg L ^−1
3 | Cc1c(NC(=O)c2cc(C(N)=O)nc3cc(F)ccc23)c(C(F)(F)F)nn1Cc1ccc(C#N)cn1 [Compound 54] | 3.17 mL/min/kg | 6 mL/min/kg | 0.67 mL/min/kg | 0.017 mL/min/kg | 0.017 mL/min/kg | LM stability CL b,LM [7]: 6.67 mL/min/kg; LM stability CL b,LM [11]: 6.17 mL/min/kg; Hep stability CL b,Hep [8]: 0.5 mL/min/kg; Hep stability CL b,Hep [12]: 5.33 mL/min/kg
4 | Cc1c(NC(=O)c2cc(C(N)=O)nc3cc(F)ccc23)c(C(F)(F)F)nn1Cc1cnc(C#N)cn1 [Compound 57] | 8.83 mL/min/kg |  | 20 mL/min/kg |  |  | 
5 | Cc1c(NC(=O)c2cc(C(N)=O)nc3cc(F)ccc23)c(C(F)(F)F)nn1Cc1ncc(C#N)cn1 [Compound 58] | 3.67 mL/min/kg |  | 14.8 mL/min/kg |  |  | 

The next lines start with results.

Row | LM stability CL b,LM [1] | LM stability CL b,LM [2] | Hep stability CL b,Hep [3] | LM stability CL b,LM [4] | Hep stability CL b,Hep [5] | SMILES | further results
6 | 20 mL/min/kg | 66.7 mL/min/kg | 61.7 mL/min/kg |  |  | Cc1ccc2nc(C)cc(C(=O)Nc3c(C)nn(Cc4ccc(F)cc4)c3C)c2c1 [Compound 2] | 
7 |  | 36.7 mL/min/kg | 43.3 mL/min/kg |  |  | Cc1c(NC(=O)c2cc(C(F)(F)F)nc3ccc(Br)cc23)c(C(F)(F)F)nn1Cc1ccc(F)cc1 [Compound 12] | 
8 |  | 38.3 mL/min/kg | 33.3 mL/min/kg |  |  | Cc1ccc2nc(C(N)=O)cc(C(=O)Nc3c(C(F)(F)F)nn(Cc4ccc(C#N)cc4)c3C)c2c1 [Compound 17] | 
9 | 14.5 mL/min/kg |  |  |  |  | Cc1c(NC(=O)c2cc(C(N)=O)nc3cc(F)ccc23)c(C(C)C)nn1Cc1ccc(C#N)cc1 [Compound 43] | 
